Experimental data as given in paper PMC4410974 (Clinical cancer research : an official journal of the …, 2012).

How the values were obtained:
[1] = system: p70S6 kinase phosphorylation at Thr389; assay: p70S6K phosphorylation at Thr389 in peripheral blood lymphocytes; type: in vivo, human
Procedure, shortened: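 Sirolimus-alone study only, oral weekly dosing. Blood drawn before dosing at baseline, week 1 day 2 and day 4, week 2 day 1, week 5 day 1. CD3+ cells enriched after density centrifugation, cryopreserved, then given medium or PMA (0.5 µg/ml) plus ionomycin (0.025 µg/ml), 1 hr, 37 °C. Western blot for phospho-Thr389 and total p70S6K, densitometry, cohort means, paired t-test. Indirect response model with rebound (kin, kout; baseline 100%), FOCE with interaction.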

[2] = Tumor response by RECIST 1.0; type: in vivo, human
[3] = oral multiple dosing; ref [17]–[19]; cited from earlier work
Adverse events = type: in vivo, human
[4] = indirect response model with rebound
[5] = three studies collectively, 138 subjects

Compound: CO[C@H]1C[C@@H]2CC[C@@H](C)[C@@](O)(O2)C(=O)C(=O)N2CCCC[C@H]2C(=O)O[C@H]([C@H](C)C[C@@H]2CC[C@@H](O)[C@H](OC)C2)CC(=O)[C@H](C)/C=C(\C)[C@@H](O)[C@@H](OC)C(=O)[C@H](C)C[C@H](C)/C=C/C=C/C=C/1C [Sirolimus]
- phospho-p70S6K activity ([1]; 10 mg weekly dose, 1 week after the initial dose (data not shown)): suppressed
- phospho-p70S6K in peripheral T cells ([1]; 48 hours after administration, all dose levels, sirolimus alone study, p = 0.006): inhibition
- kout (first-order rate constant for loss of phospho-p70S6K), typical value [1, 4]: 0.05
- krebound, typical value [1, 4]: 11.3 mL/ng
- kin (zero-order rate constant for gain of phospho-p70S6K), typical value ([1]; indirect response model with rebound, baseline phosphorylation 100%): 5.5
- Rebound effect on phospho-p70S6K (levels exceeded baseline at later time points), subjects ([1]; sirolimus alone study): six out of twelve
- Partial response ([2]; collective studies, patient with epithelioid hemangioendothelioma with hepatic metastases): One partial response
- Stable disease, number of subjects ([2]; per study): 16
- Stable disease, percent of subjects ([2]; per study): 40%
- volume of distribution [3]: 12 L/kg
- Altered taste (adverse event) (Adverse events; Sirolimus Alone 10mg): 1
- Anemia (adverse event) (Adverse events; Sirolimus Alone 10mg): 3
- Anorexia (adverse event) (Adverse events; Sirolimus Alone 10mg): 1
- Diarrhea (adverse event) (Adverse events; Sirolimus Alone 10mg): 1
- Elevated Transaminases (adverse event) (Adverse events; Sirolimus Alone 10mg): 1
- Fatigue (adverse event) (Adverse events; Sirolimus Alone 10mg): 2
- Hyperlipidemia (adverse event) (Adverse events; Sirolimus Alone 10mg): 2
- Infection (adverse event) (Adverse events; Sirolimus Alone 10mg): 1
- Lymphopenia (adverse event) (Adverse events; Sirolimus Alone 10mg): 3
- Lymphopenia, grade 3 or 4 (Adverse events; Sirolimus Alone 10mg): 2
- Mucocutaneous dryness (adverse event) (Adverse events; Sirolimus Alone 10mg): 1
- Mucositis (adverse event) (Adverse events; Sirolimus Alone 10mg): 2
- Nausea (adverse event) (Adverse events; Sirolimus Alone 10mg): 3
- Paresthesia (adverse event) (Adverse events; Sirolimus Alone 10mg): 1
- Rash (adverse event) (Adverse events; Sirolimus Alone 10mg): 1
- Vomiting (adverse event) (Adverse events; Sirolimus Alone 10mg): 2
- Altered taste (adverse event) (Adverse events; Sirolimus Alone 20mg): 1
- Anemia (adverse event) (Adverse events; Sirolimus Alone 20mg): 5
- Anorexia (adverse event) (Adverse events; Sirolimus Alone 20mg): 1
- Decreased platelets (adverse event) (Adverse events; Sirolimus Alone 20mg): 1
- Diarrhea (adverse event) (Adverse events; Sirolimus Alone 20mg): 5
- Dyspnea (adverse event) (Adverse events; Sirolimus Alone 20mg): 1
- Elevated Transaminases (adverse event) (Adverse events; Sirolimus Alone 20mg): 4
- Fatigue (adverse event) (Adverse events; Sirolimus Alone 20mg): 4
- Hyperglycemia (adverse event) (Adverse events; Sirolimus Alone 20mg): 6
- Hyperlipidemia (adverse event) (Adverse events; Sirolimus Alone 20mg): 4
- Hypoxia (adverse event) (Adverse events; Sirolimus Alone 20mg): 2
- Infection (adverse event) (Adverse events; Sirolimus Alone 20mg): 1(1)
- Infection, grade 3 or 4 (Adverse events; Sirolimus Alone 20mg): 1(1)
- Lymphopenia (adverse event) (Adverse events; Sirolimus Alone 20mg): 4
- Lymphopenia, grade 3 or 4 (Adverse events; Sirolimus Alone 20mg): 1
- Mucositis (adverse event) (Adverse events; Sirolimus Alone 20mg): 1
- Nausea (adverse event) (Adverse events; Sirolimus Alone 20mg): 2
- Pneumonia (adverse event) (Adverse events; Sirolimus Alone 20mg): 2(2)
- Pneumonia, grade 3 or 4 (Adverse events; Sirolimus Alone 20mg): 2(2)
- Anemia (adverse event) (Adverse events; Sirolimus Alone 30mg): 3
- Anorexia (adverse event) (Adverse events; Sirolimus Alone 30mg): 1(1)
- Anorexia, grade 3 or 4 (Adverse events; Sirolimus Alone 30mg): 1(1)
- Decreased platelets (adverse event) (Adverse events; Sirolimus Alone 30mg): 1
- Diarrhea (adverse event) (Adverse events; Sirolimus Alone 30mg): 2
- Elevated Transaminases (adverse event) (Adverse events; Sirolimus Alone 30mg): 2
- Fatigue (adverse event) (Adverse events; Sirolimus Alone 30mg): 1
- Fever (adverse event) (Adverse events; Sirolimus Alone 30mg): 2
- Hyperglycemia (adverse event) (Adverse events; Sirolimus Alone 30mg): 6
- Hyperlipidemia (adverse event) (Adverse events; Sirolimus Alone 30mg): 3
- Hyperlipidemia, grade 3 or 4 (Adverse events; Sirolimus Alone 30mg): 1
- Hypertension (adverse event) (Adverse events; Sirolimus Alone 30mg): 1
- Infection (adverse event) (Adverse events; Sirolimus Alone 30mg): 1(1)
- Infection, grade 3 or 4 (Adverse events; Sirolimus Alone 30mg): 1(1)
- Lymphopenia (adverse event) (Adverse events; Sirolimus Alone 30mg): 3
- Lymphopenia, grade 3 or 4 (Adverse events; Sirolimus Alone 30mg): 1
- Mucocutaneous dryness (adverse event) (Adverse events; Sirolimus Alone 30mg): 1
- Nausea (adverse event) (Adverse events; Sirolimus Alone 30mg): 4
- Nausea, grade 3 or 4 (Adverse events; Sirolimus Alone 30mg): 1
- Pneumonia (adverse event) (Adverse events; Sirolimus Alone 30mg): 1
- Rash (adverse event) (Adverse events; Sirolimus Alone 30mg): 1
- Vomiting (adverse event) (Adverse events; Sirolimus Alone 30mg): 2
- Decreased platelets (adverse event) (Adverse events; Sirolimus Alone 30mg (4h)): 1
- Diarrhea (adverse event) (Adverse events; Sirolimus Alone 30mg (4h)): 4
- Elevated Transaminases (adverse event) (Adverse events; Sirolimus Alone 30mg (4h)): 1
- Fatigue (adverse event) (Adverse events; Sirolimus Alone 30mg (4h)): 1
- Hyperglycemia (adverse event) (Adverse events; Sirolimus Alone 30mg (4h)): 1
- Leukopenia (adverse event) (Adverse events; Sirolimus Alone 30mg (4h)): 2
- Nausea (adverse event) (Adverse events; Sirolimus Alone 30mg (4h)): 2
- Vomiting (adverse event) (Adverse events; Sirolimus Alone 30mg (4h)): 2
- Diarrhea (adverse event) (Adverse events; Sirolimus Alone 30mg (24h)): 2
- Infection (adverse event) (Adverse events; Sirolimus Alone 30mg (24h)): 1(1)
- Infection, grade 3 or 4 (Adverse events; Sirolimus Alone 30mg (24h)): 1(1)
- Mucositis (adverse event) (Adverse events; Sirolimus Alone 30mg (24h)): 1
- Nausea (adverse event) (Adverse events; Sirolimus Alone 30mg (24h)): 1
- Rash (adverse event) (Adverse events; Sirolimus Alone 30mg (24h)): 1
- Anorexia (adverse event) (Adverse events; Sirolimus Alone 45mg (24h)): 1
- Diarrhea (adverse event) (Adverse events; Sirolimus Alone 45mg (24h)): 3
- Diarrhea, grade 3 or 4 (Adverse events; Sirolimus Alone 45mg (24h)): 1
- Hyperglycemia (adverse event) (Adverse events; Sirolimus Alone 45mg (24h)): 1
- Mood Alteration (adverse event) (Adverse events; Sirolimus Alone 45mg (24h)): 1
- Nausea (adverse event) (Adverse events; Sirolimus Alone 45mg (24h)): 2
- Vomiting (adverse event) (Adverse events; Sirolimus Alone 45mg (24h)): 4
- Anorexia (adverse event) (Adverse events; Sirolimus Alone 60mg): 3
- Decreased platelets (adverse event) (Adverse events; Sirolimus Alone 60mg): 1
- Diarrhea (adverse event) (Adverse events; Sirolimus Alone 60mg): 6
- Diarrhea, grade 3 or 4 (Adverse events; Sirolimus Alone 60mg): 1
- Elevated Transaminases (adverse event) (Adverse events; Sirolimus Alone 60mg): 1
- Fatigue (adverse event) (Adverse events; Sirolimus Alone 60mg): 5
- Fever (adverse event) (Adverse events; Sirolimus Alone 60mg): 1
- Hyperglycemia (adverse event) (Adverse events; Sirolimus Alone 60mg): 4
- Hyperlipidemia (adverse event) (Adverse events; Sirolimus Alone 60mg): 6
- Hyperlipidemia, grade 3 or 4 (Adverse events; Sirolimus Alone 60mg): 1
- Infection (adverse event) (Adverse events; Sirolimus Alone 60mg): 1
- Lymphopenia (adverse event) (Adverse events; Sirolimus Alone 60mg): 3
- Nausea (adverse event) (Adverse events; Sirolimus Alone 60mg): 6
- Rash (adverse event) (Adverse events; Sirolimus Alone 60mg): 1
- Vomiting (adverse event) (Adverse events; Sirolimus Alone 60mg): 5
- Weight Loss (adverse event) (Adverse events; Sirolimus Alone 60mg): 4
- Altered taste (adverse event) (Adverse events; Total (n=138)): 5
- Anemia (adverse event) (Adverse events; Total (n=138)): 46
- Anemia, grade 3 or 4 (Adverse events; Total (n=138)): 5
- Anorexia (adverse event) (Adverse events; Total (n=138)): 32
- Anorexia, grade 3 or 4 (Adverse events; Total (n=138)): 1
- Decreased platelets (adverse event) (Adverse events; Total (n=138)): 22
- Diarrhea (adverse event) (Adverse events; Total (n=138)): 58
- Diarrhea, grade 3 or 4 (Adverse events; Total (n=138)): 3
- Dyspnea (adverse event) (Adverse events; Total (n=138)): 6
- Dyspnea, grade 3 or 4 (Adverse events; Total (n=138)): 1
- Edema (adverse event) (Adverse events; Total (n=138)): 5
- Edema, grade 3 or 4 (Adverse events; Total (n=138)): 1
- Elevated Creatinine (adverse event) (Adverse events; Total (n=138)): 1
- Elevated Transaminases (adverse event) (Adverse events; Total (n=138)): 23
- Elevated Transaminases, grade 3 or 4 (Adverse events; Total (n=138)): 2
- Epistaxis (adverse event) (Adverse events; Total (n=138)): 1
- Fatigue (adverse event) (Adverse events; Total (n=138)): 46
- Fatigue, grade 3 or 4 (Adverse events; Total (n=138)): 3
- Fever (adverse event) (Adverse events; Total (n=138)): 4
- Hand & Foot Syndrome (adverse event) (Adverse events; Total (n=138)): 2
- Hyperglycemia (adverse event) (Adverse events; Total (n=138)): 72
- Hyperglycemia, grade 3 or 4 (Adverse events; Total (n=138)): 7
- Hyperlipidemia (adverse event) (Adverse events; Total (n=138)): 59
- Hyperlipidemia, grade 3 or 4 (Adverse events; Total (n=138)): 3
- Hypertension (adverse event) (Adverse events; Total (n=138)): 2
- Hypocalcemia (adverse event) (Adverse events; Total (n=138)): 2
- Hypoglycemia (adverse event) (Adverse events; Total (n=138)): 1(1)
- Hypoglycemia, grade 3 or 4 (Adverse events; Total (n=138)): 1(1)
- Hypoxia (adverse event) (Adverse events; Total (n=138)): 2
- Infection (adverse event) (Adverse events; Total (n=138)): 14
- Infection, grade 3 or 4 (Adverse events; Total (n=138)): 4
- Leukopenia (adverse event) (Adverse events; Total (n=138)): 17
- Lymphopenia (adverse event) (Adverse events; Total (n=138)): 56
- Lymphopenia, grade 3 or 4 (Adverse events; Total (n=138)): 14
- Mood Alteration (adverse event) (Adverse events; Total (n=138)): 2
- Mucocutaneous dryness (adverse event) (Adverse events; Total (n=138)): 6
- Mucositis (adverse event) (Adverse events; Total (n=138)): 17
- Myalgia (adverse event) (Adverse events; Total (n=138)): 3
- Nail Changes (adverse event) (Adverse events; Total (n=138)): 1(1)
- Nail Changes, grade 3 or 4 (Adverse events; Total (n=138)): 1(1)
- Nausea (adverse event) (Adverse events; Total (n=138)): 48
- Nausea, grade 3 or 4 (Adverse events; Total (n=138)): 2
- Neutropenia (adverse event) (Adverse events; Total (n=138)): 7
- Paresthesia (adverse event) (Adverse events; Total (n=138)): 2
- Pleural Effusion (adverse event) (Adverse events; Total (n=138)): 1
- Pneumonia (adverse event) (Adverse events; Total (n=138)): 5
- Pneumonia, grade 3 or 4 (Adverse events; Total (n=138)): 4
- Pruritis (adverse event) (Adverse events; Total (n=138)): 6
- Rash (adverse event) (Adverse events; Total (n=138)): 14
- Vomiting (adverse event) (Adverse events; Total (n=138)): 33
- Vomiting, grade 3 or 4 (Adverse events; Total (n=138)): 1
- Weight Loss (adverse event) (Adverse events; Total (n=138)): 15
- Hyperglycemia, subjects with toxicity (Adverse events; [5]): 52%
- Hyperlipidemia, subjects with toxicity (Adverse events; [5]): 43%
- Lymphopenia, subjects with toxicity (Adverse events; [5]): 41%
